We go through eight compounds from ChEMBL document CHEMBL1145749, “Inhibition of human immunodeficiency virus reverse transcriptase by synadenol triphosphate and its E-isomer” (J Med Chem, 2003).

The source made the active and inactive calls. No cut-off for these calls is given here.

The nature of series [1]: Ratio of inhibitory activity of compound to that of substrate activity of dATP against RT M184V enzyme was determined. The method, boiled down:
(§1)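 Recombinant HIV-1 RT (wild-type, M184V or M184I) was expressed in E. coli JM109 with 1 mM IPTG for 5 h, then purified on Q and SP columns to >90% purity. Assay used MS2 RNA/22A DNA primer in 50 mM Tris-HCl pH 7.8, 6 mM MgCl2, 150 mM KCl and 0.01% Triton X-100. Synthesis was distributive, with [3H]dATP as the only nucleotide, at 37 °C. Timed aliquots were spotted on DE81 and counted by scintillation. Ki came from the abscissa intercept of the Lineweaver–Burk replot. Ratio was Ki over dATP Km.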

Series [2] in a line: Ratio of inhibitory activity of compound to that of substrate activity of dATP against RT M184I enzyme was determined. The method, boiled down:
as §1

Series [3] is described as follows: Ratio of inhibitory activity of compound to that of substrate activity of dATP against RT wt enzyme was determined. The gist of the method: as §1
Series [4] concerns Human immunodeficiency virus 1. As to the kind of experiment: Antiviral selectivity against HIV-1 virus; Significant activity. In kind it is functional, organism-based.
For series [5], the system named is Human betaherpesvirus 5. The experiment in a line: Antiviral selectivity against HCMV virus; exhibited wide range selectivity. In kind it is functional, organism-based.
The test system of series [6] is Human gammaherpesvirus 4. The experiment in a line: Antiviral selectivity against EB virus; exhibited wide range selectivity. In kind it is functional, organism-based.
Series [7] concerns Human immunodeficiency virus 1. The experiment in a line: Antiviral selectivity against HIV-1 virus; exhibited wide range selectivity. In kind it is functional, organism-based.
Series [8] relates to Human alphaherpesvirus 3. The experiment in a line: Antiviral selectivity against varicella zoster virus; exhibited wide range selectivity. In kind it is functional, organism-based.
Series [9] deals with Human gammaherpesvirus 4. The experiment in a line: Antiviral selectivity against […]; Inactive. In kind it is functional, organism-based.
Series [10] deals with Human alphaherpesvirus 3. As to the kind of experiment: Antiviral selectivity against varicella zoster virus; Inactive. It counts as functional, organism-based.
The test system of series [11] is Human betaherpesvirus 5. As to the kind of experiment: Antiviral selectivity against HCMV virus; Inactive. In kind it is functional, organism-based.
Series [12] deals with Human immunodeficiency virus 1. The experiment in a line: Antiviral selectivity against HIV-1 virus; Inactive. In kind it is functional, organism-based.
The test system of series [13] is Nc1ncnc2c1ncn2[C@H]1C[C@H](O)[C@@H](COP(=O)(O)OP(=O)(O)OP(=O)(O)O)O1. As to the kind of experiment: Substrate Activity against HIV-1 reverse transcriptase (RT M184I). The method, boiled down: (§2)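 Purified recombinant HIV-1 RT M184V or M184I was assayed on MS2 RNA/22A primer at 37 °C (pH 7.8 Tris, 6 mM MgCl2, 150 mM KCl, 0.01% Triton X-100) with [3H]dATP as the only nucleotide substrate. Aliquots were taken 4–5 times onto DE81 filters and counted by scintillation. Km was taken from the Lineweaver–Burk plot without inhibitor.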

For series [14] the test system is unchanged. The experiment in a line: Substrate Activity against HIV-1 reverse transcriptase (RT M184V). The method, boiled down: as §2

With `Nc1ncnc2c1ncn2/C=C1\CC1COP(=O)(O)OP(=O)(O)OP(=O)(O)O` (stereo not given), the values for the Ki/Km in [1], in series [2] and in [3] were 137, 187 and 25, respectively.

Turning to `COC(=O)C(C)NP(=O)(OCC1C/C1=C\n1cnc2c(N)ncnc21)Oc1ccccc1` (stereo not given), the Anti-HIV activity entry in series [4] was “Significant activity”.

Turning to `Nc1ncnc2c1ncn2/C=C1/CC1CO` (stereo not given), the Antiviral selectivity result (in the series on Human betaherpesvirus 5 [5]; in the series on Human gammaherpesvirus 4 [6]; in [7]; with Human alphaherpesvirus 3 [8]) was “exhibited wide range selectivity” throughout.

In the case of `Nc1ncnc2c1ncn2[C@H]1CC[C@@H](COP(=O)(O)OP(=O)(O)OP(=O)(O)O)O1`, the Ki/Km in series [1] was determined as 1.3; in series [2], 3.2; in [3], 1.2.

For the compound `Nc1ncnc2c1ncn2/C=C1\CC1CO` (stereo not given), the IA result (in the series on Human gammaherpesvirus 4 [9]; in the series with Human alphaherpesvirus 3 [10]; with Human betaherpesvirus 5 [11]; in series [12]) was “inactive” throughout.

On to “Human immunodeficiency virus type 1 reverse transcriptase (Human immunodeficiency virus 1), Q72547 M184I”, for which, in series [13], the Km is 0.38 µM.

With “Human immunodeficiency virus type 1 reverse transcriptase (Human immunodeficiency virus 1), Q72547 M184V”, the Michaelis-Menten constant (Km) in [14] is 0.38 µM.

Regarding `Nc1ncnc2c1ncn2/C=C1/CC1COP(=O)(O)OP(=O)(O)OP(=O)(O)O` (stereo not given), the Ki/Km in series [1] worked out at 4.5; in [2] it was 6.3; in [3] it was 0.8.
